# Experimental data published in ChEMBL document CHEMBL3259745, “Identification of trisubstituted-pyrazol carboxamide analogs as novel and potent antagonists of farnesoid X receptor” (Bioorg Med Chem, 2014).
# Calls of active or inactive are those of the source. The rule behind the calls is not given here.
# Columns and labels:
# [1] = biological target: T1, Bile acid receptor (Homo sapiens) (UniProt Q96RI1); experiment: Agonist activity at FXR (unknown origin) expressed in HEK293T cells after 16 hrs by beta-lactamase reporter gene assay relative to control; type: cell-based; details: HEK-293T
# T1 sequence (whole entry): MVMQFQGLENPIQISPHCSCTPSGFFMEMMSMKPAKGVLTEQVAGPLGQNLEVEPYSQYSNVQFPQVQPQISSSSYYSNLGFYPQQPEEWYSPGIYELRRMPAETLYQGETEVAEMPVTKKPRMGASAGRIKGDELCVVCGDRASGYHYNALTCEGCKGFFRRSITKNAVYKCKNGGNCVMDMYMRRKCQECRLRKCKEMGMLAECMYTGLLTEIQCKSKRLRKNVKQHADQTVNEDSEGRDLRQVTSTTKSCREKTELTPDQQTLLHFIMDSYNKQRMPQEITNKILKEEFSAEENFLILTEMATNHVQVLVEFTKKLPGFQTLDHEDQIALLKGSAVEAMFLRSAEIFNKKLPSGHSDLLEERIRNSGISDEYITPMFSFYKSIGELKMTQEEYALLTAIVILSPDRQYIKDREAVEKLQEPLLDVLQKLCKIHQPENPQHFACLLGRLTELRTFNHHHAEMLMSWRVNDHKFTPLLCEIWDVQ
# [2] = biological target: T1, Bile acid receptor (Homo sapiens); experiment: Inhibition of GW4064-induced transactivation of FXR (unknown origin) expressed in HEK293T cells at 40 uM after 16 hrs by beta-lactamase reporter gene assay relative to control; type: cell-based; details: HEK-293T
# [3] = Cytotoxicity against HEK293T cells expressing FXR and beta-lactamase genes assessed as inhibition of cell viability at 40 uM after 16 hrs by CellTiter-Glo luminescent assay relative to control; type: cell-based, HEK-293T; details: human, read-out: INH
# Method in brief: (§1)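 Viability run alongside the agonist assay in the same GeneBLAzer FXR HEK 293T cells: 20,000 cells/well in phenol red-free DMEM with 2% charcoal/dextran-treated FBS, 0.5% DMSO, 16 h at 37°C. Cooled 20 min, then CellTiter-Glo added for 20 min in dark; luminescence read.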
# [4] = biological target: T1, Bile acid receptor (Homo sapiens); experiment: Inhibition of GW4064-induced transactivation of FXR (unknown origin) expressed in HEK293T cells at 1 uM after 16 hrs by beta-lactamase reporter gene assay relative to control; type: cell-based; details: HEK-293T
# [5] = biological target: T1, Bile acid receptor (Homo sapiens); experiment: Antagonist activity at human GST-tagged FXR at 1.48 uM after 20 mins by TR-FRET assay relative to control
# [6] = Cytotoxicity against HEK293T cells expressing FXR and beta-lactamase genes assessed as inhibition of cell viability at 13.3 uM after 16 hrs by CellTiter-Glo luminescent assay relative to control; type: cell-based, HEK-293T; details: human, read-out: INH; method in brief: as §1
# [7] = biological target: T1, Bile acid receptor (Homo sapiens); experiment: Antagonist activity at human GST-tagged FXR at 164 nM after 20 mins by TR-FRET assay relative to control
# [8] = biological target: T1, Bile acid receptor (Homo sapiens); experiment: Ratio of E16 IC50 to compound IC50 for human GST-tagged FXR after 20 mins by TR-FRET assay
# [9] = biological target: T1, Bile acid receptor (Homo sapiens); experiment: Antagonist activity at human GST-tagged FXR at 1.5 uM after 20 mins by TR-FRET assay relative to control
# [10] = biological target: T1, Bile acid receptor (Homo sapiens); experiment: Inhibition of GW4064-induced transactivation of FXR (unknown origin) expressed in HEK293T cells at 20 uM after 16 hrs by beta-lactamase reporter gene assay relative to control; type: cell-based; details: HEK-293T
# [11] = biological target: T1, Bile acid receptor (Homo sapiens); experiment: Antagonist activity at human GST-tagged FXR at 40 uM after 20 mins by TR-FRET assay relative to control
# [12] = biological target: T1, Bile acid receptor (Homo sapiens); experiment: Agonist activity at human FXR
# [13] = biological target: T1, Bile acid receptor (Homo sapiens); experiment: Ratio of E16 IC50 to compound IC50 for transactivation of FXR (unknown origin) expressed in HEK293T cells after 16 hrs by beta-lactamase reporter gene assay; type: cell-based; details: HEK-293T
# Bile acid receptor [14] = biological target: T2, Bile acid receptor (Homo sapiens, UniProt Q96RI1); experiment: Inhibition of GW4064-induced transactivation of FXR (unknown origin) expressed in HEK293T cells after 16 hrs by beta-lactamase reporter gene assay; type: cell-based, HEK-293T
# T2 sequence (Q96RI1 whole entry): T1 sequence (whole entry)
# Bile acid receptor [15] = biological target: T2, Bile acid receptor; experiment: Antagonist activity at human GST-tagged FXR after 20 mins by TR-FRET assay
# [16] = biological target: T1, Bile acid receptor (Homo sapiens); details: 4.44 uM
# [17] = Cytotoxicity against HEK293T cells expressing FXR and beta-lactamase genes assessed as inhibition of cell viability at 4.4 uM after 16 hrs by CellTiter-Glo luminescent assay relative to control; type: cell-based, HEK-293T; details: human, read-out: INH; method in brief: as §1
compound,measurement,setting,value
COc1cccc(Cn2cc(CNc3ccc(C)c(S(=O)(=O)N4CCOCC4)c3)c(-c3cccc(OC)c3)n2)c1,Activity,[1],inactive
same,inhibition,[2],3.1%
same,"cytotoxicity at 16 h, 40 µM",[3],< 5%
same,inhibition,[4],inactive
same,inhibition,[5],39.8%
Cc1ccc(-c2nn(-c3nc4ccccc4s3)cc2C(=O)Nc2ccc(C)c(S(=O)(=O)N3CCOCC3)c2)cc1,Activity,[1],inactive
same,"cytotoxicity at 16 h, 13.3 µM",[6],11.5%
same,inhibition,[7],102%
same,Ratio IC50,[8],3
same,inhibition,[2],79.1%
Cc1ccc(-c2nn(CC3CC3)cc2C(=O)Nc2ccc(C)c(S(=O)(=O)N3CCOCC3)c2)cc1,Activity,[1],inactive
same,inhibition,[2],100%
same,"cytotoxicity at 16 h, 40 µM",[3],< 5%
same,inhibition,[9],105%
COc1cccc(Cn2cc(C(=O)N(C)c3ccc(C)c(S(=O)(=O)N4CCOCC4)c3)c(C(C)C)n2)c1,Activity,[1],inactive
same,inhibition,[10],2.4%
same,"cytotoxicity at 16 h, 40 µM",[3],13.5%
same,inhibition,[11],80.3%
same,inhibition,[4],inactive
CCN(CC)S(=O)(=O)c1cc(NC(=O)c2cnn(-c3cccnc3)c2)ccc1C,Activity,[12],inactive
same,inhibition,[2],24%
same,"cytotoxicity at 16 h, 40 µM",[3],10.3%
same,inhibition,[5],23%
COc1cccc(Cn2cc(C(=O)Nc3ccc(C)c(S(=O)(=O)N4CCOCC4)c3)c(-c3ccc(C)cc3)n2)c1,Activity,[1],inactive
same,inhibition,[7],130%
same,Ratio IC50,[8],5.26
same,inhibition,[2],98.9%
same,"cytotoxicity at 16 h, 40 µM",[3],< 5%
same,Ratio IC50,[13],4.59
O=C(Nc1cccc(S(=O)(=O)N2CCOCC2)c1)c1cn(-c2ccccc2)nc1-c1cccnc1,IC50,Bile acid receptor [14],10.8 µM
same,IC50,Bile acid receptor [15],1.3 µM
same,Activity,[12],inactive
same,inhibition,[2],82.3%
same,"cytotoxicity at 16 h, 40 µM",[3],< 5%
same,inhibition,[16],90.4%
CCCCn1cc(C(=O)Nc2ccc(C)c(S(=O)(=O)N3CCOCC3)c2)c(-c2ccc(C)cc2)n1,Activity,[1],inactive
same,"cytotoxicity at 16 h, 4.4 µM",[17],10.3%
same,inhibition,[10],97.9%
same,inhibition,[9],130%
